MrgX1 agonist: agonists of human MrgX1 receptor, primary screen, HEK293 cells, Fluo-4 calcium flux; AID 588627, 2011; Mas-related G-protein coupled receptor member X1 (Homo sapiens), Q96LB2; Fluo-4 calcium fluorescence, agonist mode; hits give high values; hit rate 0.44% among 310,000; B-score at 10 µM;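 active means calcium response B-score plate-corrected fluorescence ratio at least 3 library SD, with starting fluorescence B-score inside 5 SD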
Target sequence (Q96LB2 whole entry, looked up): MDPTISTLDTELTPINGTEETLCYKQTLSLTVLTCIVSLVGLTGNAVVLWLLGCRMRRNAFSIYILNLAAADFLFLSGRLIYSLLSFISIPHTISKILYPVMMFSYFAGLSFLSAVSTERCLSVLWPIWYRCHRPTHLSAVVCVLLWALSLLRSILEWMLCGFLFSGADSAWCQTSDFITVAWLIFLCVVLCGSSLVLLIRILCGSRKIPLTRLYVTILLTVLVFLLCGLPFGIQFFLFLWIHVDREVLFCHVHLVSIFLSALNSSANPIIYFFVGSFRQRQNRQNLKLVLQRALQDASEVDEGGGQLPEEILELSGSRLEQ
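Test system: Stable human MrgX1 HEK293 cell line | Schedule: Overnight plating before 1 h dye loading | Read-out basis: Baseline-normalised fluorescence change ratio, B-scored | Detection: Kinetic calcium dye fluorescence, Fluo-4 NW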
MrgX1 allo act: positive allosteric modulators of MrgX1, primary screen, HEK293 cells, Fluo-4 calcium flux | Mas-related G-protein coupled receptor member X1 (Homo sapiens), Q96LB2 | FDSS; hits give high values | B-score at 10 µM | hit rate 0.63% among 310,000;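 active means plate-corrected calcium response at least 3 library SD above typical, normal starting fluorescence, not activating the receptor alone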;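 further: compound read alongside a low EC10 to EC30 dose of BAM8-22 agonist; peak minus trough fluorescence over baseline measured at the second addition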
MrgX1 antag: antagonists of human MrgX1 receptor, primary screen, HEK293 cells, Fluo-4 calcium flux | Mas-related G-protein coupled receptor member X1 (Homo sapiens), Q96LB2 | BAM8-22 antagonism; hits give low values | B-score at 10 µM | hit rate 1.3% among 310,000 | AID 588676, 2011;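 active means calcium-response B-score plate-corrected more than 3 library SD below zero, starting fluorescence within 5 deviations, no agonist response on first addition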;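 further: peak minus trough fluorescence over baseline after final BAM8-22 challenge near maximal dose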
Cl transport mod: KCC2 cotransporter modulators, thallium flux, primary screen, cell-based, HEK293 KCC2, FluoZin-2 fluorescence, MLSMR; KCC2 cells, thallium flux FluoZin-2 fluorescence; B-score of Tl+ flux slope (higher = more flux/activation; lower = inhibition) at 10 µM; hit rate 2.2% among 190,000; Solute carrier family 12 member 5 (Homo sapiens), Q9H2X9;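 active means thallium flux slope and its plate-corrected score both differing from the plate sample mean at a set confidence after two filtering rounds, in either direction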;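 further: slope of fluorescence scaled to starting intensity during 10 to 20 s after thallium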
RGS4 act: RGS4 potentiators or activators, primary screen, cell-based, HEK293 M3R inducible RGS4, calcium flux | carbachol calcium flux Fluo4; hits give low values | B-score at 10 µM | hit rate 0.92% among 310,000;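 active means B-score of the integrated calcium signal more than 4 SD below the library mean, with starting fluorescence not abnormally high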;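 further: negative B-score means reduced calcium response which marks RGS4 activation or potentiation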
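System: HEK293 FlpIn-TREx cells, stable M3R, doxycycline-inducible RGS4. Timing: overnight RGS4 induction, 30 min dye load 37 °C, 20 min compound RT. Also added: carbachol, ECmax concentration. Measured by: Fluo4 fluorescence kinetic imaging of calcium. Evaluation: integrated calcium ratio converted to B score.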
RGS4 block: RGS4 inhibitors, primary screen, cell-based, HEK293 M3R inducible RGS4, calcium flux. Regulator of G-protein signaling 4 (Homo sapiens), P49798. hit rate 0.45% among 310,000. Fluo-4 calcium flux; hits give high values; triggered by carbachol at its EC20. B-score at 10 µM;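 active means B-score, a plate-corrected calcium signal, over three deviations above library mean, with baseline fluorescence within five deviations of library mean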;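 further: RGS4 expression induced by doxycycline in cells with stable M3 receptor; B-score is computed from the integrated fluorescence ratio over baseline after carbachol; higher B-score means a larger calcium signal and so more RGS4 inhibition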
Target sequence (P49798 whole entry, looked up): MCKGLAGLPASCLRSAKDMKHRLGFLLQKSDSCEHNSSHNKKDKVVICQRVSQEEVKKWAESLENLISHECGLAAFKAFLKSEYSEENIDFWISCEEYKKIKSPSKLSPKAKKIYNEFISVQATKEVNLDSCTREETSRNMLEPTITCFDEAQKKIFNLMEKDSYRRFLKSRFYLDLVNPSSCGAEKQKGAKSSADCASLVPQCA
Starred values were filed as active, the others as inactive. Sampled rows, rich in hits. Any-hit rate of the full collection: about 4.7%.

How did CCCCn1c(N)c(N(CCC(C)C)C(=O)c2c(C)noc2C)c(=O)[nH]c1=O do in these assays?
MrgX1 agonist: inactive; MrgX1 allo act: inactive; MrgX1 antag: inactive; RGS4 act: inactive; RGS4 block: inactive

Results for COc1cc(OC)cc(-c2nnc(Nc3nc4c(F)cccc4s3)o2)c1 ?
MrgX1 agonist: inactive; MrgX1 allo act: inactive; MrgX1 antag: inactive; Cl transport mod: 9.14*; RGS4 act: inactive; RGS4 block: inactive

What do the screens show for `O=C(OCC(=O)N1CCN(c2ccccc2)CC1)c1nc(Cl)ccc1Cl`?
MrgX1 agonist: inactive; MrgX1 allo act: inactive; MrgX1 antag: inactive; RGS4 act: inactive; RGS4 block: inactive

Results for CN(C(=O)COC(=O)CCC(=O)c1ccc(Cl)cc1)c1c(N)n(Cc2ccccc2)c(=O)[nH]c1=O ?
MrgX1 agonist: inactive; MrgX1 allo act: inactive; MrgX1 antag: inactive; RGS4 act: inactive; RGS4 block: inactive

How did C=CCn1c(C)cc(C(=O)CN2NS(=O)(=O)c3ccccc3C2=O)c1C do in these assays?
MrgX1 agonist: inactive; MrgX1 allo act: 7.11*; MrgX1 antag: inactive; Cl transport mod: 0.11; RGS4 act: inactive; RGS4 block: inactive

Results for Cc1ccc(-c2c[n+]3c(n2-c2ccccc2)SCC3)cc1 ?
MrgX1 agonist: inactive; MrgX1 allo act: inactive; MrgX1 antag: inactive; Cl transport mod: 1.04; RGS4 act: inactive; RGS4 block: inactive

How did CCOc1cc(/C=C(\C#N)C(=O)Nc2cccc(C(=O)O)c2)ccc1OCc1ccccc1Cl do in these assays?
MrgX1 agonist: inactive; MrgX1 allo act: inactive; MrgX1 antag: inactive; RGS4 act: -8.57*; RGS4 block: inactive

How did COCCN(C(=O)COC(=O)CCC1CCCC1)c1c(N)n(Cc2ccccc2)c(=O)[nH]c1=O do in these assays?
MrgX1 agonist: inactive; MrgX1 allo act: inactive; MrgX1 antag: inactive; RGS4 act: inactive; RGS4 block: inactive

Results for N#CC(c1cccc(Cl)c1)c1ccc2c(C(F)(F)F)cc(C(F)(F)F)nc2n1 (centres undefined) ?
MrgX1 agonist: inactive; MrgX1 allo act: inactive; MrgX1 antag: inactive; Cl transport mod: 28.9*; RGS4 act: inactive; RGS4 block: inactive

What do the screens show for `O=C(NNC(=O)c1sccc1-n1cccc1)c1cccc(Cl)c1`?
MrgX1 agonist: inactive; MrgX1 allo act: inactive; MrgX1 antag: inactive; Cl transport mod: 12.1*; RGS4 act: inactive; RGS4 block: inactive

Results for S=c1[nH]nc(COc2ccccc2)n1/N=C/c1ccc(Cl)cc1Cl ?
MrgX1 agonist: inactive; MrgX1 allo act: inactive; MrgX1 antag: inactive; RGS4 act: inactive; RGS4 block: inactive

What do the screens show for `CCOC(=O)c1ccc(NC(=O)N2CCN(Cc3cccc(F)c3)CC2)cc1`?
MrgX1 agonist: inactive; MrgX1 allo act: inactive; MrgX1 antag: inactive; Cl transport mod: -2.97*; RGS4 act: inactive; RGS4 block: inactive

What do the screens show for `CCn1c(NC(=S)Nc2ccccc2)nc2ccccc21`?
MrgX1 agonist: inactive; MrgX1 allo act: inactive; MrgX1 antag: inactive; Cl transport mod: 13*; RGS4 act: inactive; RGS4 block: inactive

Results for COc1ccc(C(=O)Nc2nc(CC(=O)NCc3ccc(F)cc3)cs2)cc1 ?
MrgX1 agonist: inactive; MrgX1 allo act: inactive; MrgX1 antag: inactive; RGS4 act: inactive; RGS4 block: inactive

What do the screens show for `Cc1cccc(NC(=O)COC(=O)c2cccc3c2C(=O)c2ccccc2C3=O)c1C`?
MrgX1 agonist: inactive; MrgX1 allo act: inactive; MrgX1 antag: inactive; Cl transport mod: -0.0768; RGS4 act: -7.22*; RGS4 block: inactive

How did CCc1ccc(C(=O)NC(CC(C)C)C(=O)O)cc1 (centres undefined) do in these assays?
MrgX1 agonist: inactive; MrgX1 allo act: inactive; MrgX1 antag: inactive; Cl transport mod: 4.68*; RGS4 act: inactive; RGS4 block: inactive

How did Cc1c(Br)c([N+](=O)[O-])nn1C(C)C(=O)NCc1cccs1 (centres undefined) do in these assays?
MrgX1 agonist: inactive; MrgX1 allo act: inactive; MrgX1 antag: inactive; RGS4 act: inactive; RGS4 block: inactive

Results for COc1ccc(Nc2nnc(SC(C(=O)Nc3ccc(OC)c(Cl)c3)c3ccccc3)s2)cc1 (centres undefined) ?
MrgX1 agonist: inactive; MrgX1 allo act: 15.7*; MrgX1 antag: inactive; Cl transport mod: -0.911; RGS4 act: inactive; RGS4 block: inactive

What do the screens show for `Cc1ccc(S(=O)(=O)Nc2nc3ccccc3s2)cc1`?
MrgX1 agonist: inactive; MrgX1 allo act: inactive; MrgX1 antag: inactive; Cl transport mod: -0.0815; RGS4 act: inactive; RGS4 block: inactive

What do the screens show for `Cc1cc(C)cc(NC(=O)c2cccc(C(=O)Nc3cc(C)cc(C)c3)n2)c1`?
MrgX1 agonist: inactive; MrgX1 allo act: inactive; MrgX1 antag: inactive; RGS4 act: inactive; RGS4 block: inactive

Results for NC(=O)c1ccc(NC(=O)C#Cc2ccccc2)cc1 ?
MrgX1 agonist: inactive; MrgX1 allo act: inactive; MrgX1 antag: inactive; RGS4 act: inactive; RGS4 block: inactive

Results for Cc1ccccc1CS(=O)(=O)c1nnc([C@H](CC(C)C)NC(=O)OC(C)(C)C)o1 ?
MrgX1 agonist: 33.2*; MrgX1 allo act: inactive; MrgX1 antag: inactive; Cl transport mod: -3.18; RGS4 act: inactive; RGS4 block: inactive

What do the screens show for `Cc1ccc(NC(=O)C2CCCN(S(=O)(=O)c3ccc4[nH]c(=O)ccc4c3)C2)cc1C` (centres undefined)?
MrgX1 agonist: inactive; MrgX1 allo act: inactive; MrgX1 antag: inactive; RGS4 act: inactive; RGS4 block: inactive

Results for COc1ccccc1NC(=O)c1csc2c1CCC(C)C2 (centres undefined) ?
MrgX1 agonist: inactive; MrgX1 allo act: inactive; MrgX1 antag: inactive; Cl transport mod: -0.685; RGS4 act: inactive; RGS4 block: inactive

What do the screens show for `CC(C)=NNC(=O)C1=NNC(=O)C1`?
MrgX1 agonist: inactive; MrgX1 allo act: inactive; MrgX1 antag: inactive; Cl transport mod: 0.0116; RGS4 act: inactive; RGS4 block: inactive

What do the screens show for `CC/C(=N\NC(C)=O)c1ccc(OC(F)F)cc1`?
MrgX1 agonist: inactive; MrgX1 allo act: inactive; MrgX1 antag: inactive; Cl transport mod: -0.362; RGS4 act: inactive; RGS4 block: inactive

Screening results deposited in PubChem by several laboratories.
